From ChEMBL document CHEMBL1144783, “Novel bisbenzimidazoles with antileishmanial effectiveness” (Bioorg Med Chem Lett, 2008) come the findings set out here.

For one test, the system named is Pneumocystis carinii. Nature of the test: Antileishmanial activity against Pneumocystis carinii. It is filed as functional, organism-based.
In test [1] the test system is Trypanosoma brucei rhodesiense. Put plainly: […] rhodesiense STIB 900 after 3 days. It is filed as functional, organism-based. To be noted: STIB 900, 72 h. The procedure, abridged: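 Bloodstream-form trypomastigotes, 8×10^3 per well in 100 μl medium, 96-well plates. Incubated 3 days, then resazurin added and fluorescence read after a further 24 h at 37 °C to gauge parasite growth. IC50 reported.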

The subject of another test is Leishmania donovani. Nature of the test: Antileishmanial activity against Leishmania donovani by Alamar blue assay. It is filed as functional, organism-based. The procedure, abridged:
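L. donovani promastigotes at 2×10^6 cells/ml, 96-well format. Compounds dissolved in DMSO (2 mg ml⁻¹ stock), diluted in culture medium to final concentrations; matching DMSO dilutions as controls. Incubation 72 h at 26 °C; growth read by Alamar blue.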
Background: Alamar Blue is a resazurin reagent that responds to reducing activity.

The subject of the next test is Vero. Put plainly: Cytotoxicity against african green monkey Vero cells by neutral red assay. It is filed as cell-based. The following applies: Chlorocebus sabaeus.

In the case of `c1ccc2[nH]c(-c3ccc(OCCCCCCCOc4ccc(-c5nc6ccccc6[nH]5)cc4)cc3)nc2c1`, the IC50 in the test with Pneumocystis carinii was over 100 µM; in test [1], over 60 µM; with Leishmania donovani, 13.6 µM; in the test with Vero it was 46.1 µM. Moreover, the IC90 with Leishmania donovani worked out at 56.2 µM.
Taken in the same sequence, the figures for `c1ccc2[nH]c(-c3ccc(OCCCCCCOc4ccc(-c5nc6ccccc6[nH]5)cc4)cc3)nc2c1` were over 100 µM, over 60 µM, 11.8 µM, 27.9 µM and 53.8 µM.
Taken in the same sequence, the figures for `c1ccc2[nH]c(-c3ccc(OCCCCCOc4ccc(-c5nc6ccccc6[nH]5)cc4)cc3)nc2c1` were 54.1 µM, over 60 µM, 1.4 µM, 28.7 µM and 3.1 µM.
Taken in the same sequence, the figures for `c1cc(OCCCCCOc2cccc(-c3nc4ccccc4[nH]3)c2)cc(-c2nc3ccccc3[nH]2)c1` were 5.2 µM, 0.85 µM, 10.3 µM, 12.3 µM and 45.1 µM.
On to `c1ccc2[nH]c(-c3ccc(OCCCOc4ccc(-c5nc6ccccc6[nH]5)cc4)cc3)nc2c1`, for which the IC50 is 10.2 µM with Pneumocystis carinii, over 60 µM in test [1], 1.5 µM with Leishmania donovani and 27.2 µM with Vero. In the test with Leishmania donovani, this molecule registered an IC90 of 3.3 µM.
The like results for `c1ccc2[nH]c(-c3ccc(OCCCCOc4ccc(-c5nc6ccccc6[nH]5)cc4)cc3)nc2c1` were, in that order, 169 µM, over 60 µM, 4.9 µM, over 100 µM and 12.9 µM.
As to `N=C(N)c1ccc(OCCCCCOc2ccc(C(=N)N)cc2)cc1` [PENTAMIDINE], the concentration for half-maximal inhibition (IC50) in test [1] was 0.05 µM; with Vero it was over 100 µM. Besides, the IC90 in the test on Leishmania donovani was 9.8 µM.

By IC50 is commonly meant the concentration that inhibits the measured activity by half. As a reminder, the IC90 is the concentration at which the effect reaches the 90% level.
